“Also recorded” adds a separate entry of the source. No end group written: not given here.
How the values were obtained:
Grx1 [1] = target: T1, Grx1 (Homo sapiens, UniProt P35754); assay: Grx1 de-glutathionylation enzyme assay; format: biochemical
T1 sequence (P35754 1-106): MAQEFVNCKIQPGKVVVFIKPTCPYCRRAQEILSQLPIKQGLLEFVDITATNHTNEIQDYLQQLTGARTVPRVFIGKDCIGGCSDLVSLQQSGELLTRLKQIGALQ
Method in brief: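 Coupled assay: Grx1 (40 ng) reduces Cys-SSG (100 μM), and glutathione reductase recycles the resulting GSSG while oxidising NADPH. Buffer was 0.1 M phosphate pH 7.4 with 1 mM EDTA, BSA, 0.2 mM NADPH, yeast GR (4 units) and 0.25 mM GSH. Grx1 was incubated with peptide at 10–200 μM. NADPH loss was followed at 340 nm. Initial rates were converted to percent inhibition, and values are mean ± SD, n=3 independent experiments.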

Trx1 [2] = target: T2, Trx1 (Homo sapiens, UniProt P10599); assay: Phage display selection; format: binding; conditions: trial 3; bait Trx1; elution with 1GP3; three rounds of bio-panning; DTT 1 mM
T2 sequence (P10599 1-105): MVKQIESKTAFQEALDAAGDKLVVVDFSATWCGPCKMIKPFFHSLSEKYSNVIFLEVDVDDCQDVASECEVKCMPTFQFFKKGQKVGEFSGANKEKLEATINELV

[3] = not told
Grx1 [4] = target: T1, Grx1; assay: Phage display selection; format: binding; conditions: trial 2; bait Grx1; elution with 1GP3; three rounds of bio-panning; DTT 1 mM
human Grx1 = conditions: ref [53]; cited from earlier work
MDA-MB-231 cells = assay: Cell viability, Trypan blue assay; format: cell-based; conditions: 48 h, 37 °C, n= 2 independent experiments
Method in brief: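 Viability was scored by Trypan blue exclusion. MDA-MB-231 cells in 6-well plates were treated with the TAT-fused test peptide, a reverse-sequence TAT control or a reference Trx1 inhibitor for 48 h at 37 °C. Cells were washed with PBS, trypsinised and resuspended in medium. They were mixed with 0.4% trypan blue and counted on an automated cell counter. Results are mean ± SD of 2 independent experiments.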

Trx1 [5] = conditions: ref [44]; cited from earlier work
Trx1-Ask1 interaction = assay: Co-immunoprecipitation of Ask1 and Trx1 in cells; format: cell-based; conditions: MDA-MB-231 cells, 6 h; co-IP
GRP78 = GRP78 induction; format: cell-based; conditions: MDA-MB-231 cells, 100 μM, 6 h
Method in brief: (§1)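 MDA-MB-231 cells in 6 cm dishes were exposed to the test peptide, a TAT-only peptide, a scrambled-order (reverse) TAT peptide or a reference Trx1 inhibitor at 37 °C for 6 h. Cells were then lysed in TBST with 0.1% Triton X-100, 50 mM NaF and EDTA-free protease inhibitors. Equal protein was run on SDS-PAGE and blotted to PVDF. Primary antibodies (p-Ask1 Thr845, p-JNK Thr183/Tyr185, p-p38 Thr180/Tyr182, p-AMPK Thr172, GRP78, plus total proteins) were applied overnight at 4 °C, followed by HRP secondary and chemiluminescence. Data come from two or three independent experiments.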

Ask1 = Ask1 phosphorylation, Western blotting; format: cell-based; conditions: MDA-MB-231 cells, 6 h
Method in brief: as §1

JNK = JNK phosphorylation, Western blotting; format: cell-based; conditions: MDA-MB-231 cells, 100 μM, 6 h
Method in brief: as §1

AMPK = AMPK phosphorylation, Western blotting; format: cell-based; conditions: MDA-MB-231 cells, 100 μM, 6 h
Method in brief: as §1

p38 = p38 phosphorylation, Western blotting; format: cell-based; conditions: MDA-MB-231 cells, 100 μM, 6 h
Method in brief: as §1

p53 = p53 stabilization, Western blotting; format: cell-based; conditions: 100 μM, 6 h
[6] = ref [45], [46]; cited from earlier work
[7] = target: T3, thioredoxin 1 (Trx1), human, His-tagged, purified (human, UniProt P10599 1-105); assay: pull-down
T3 sequence (looked up): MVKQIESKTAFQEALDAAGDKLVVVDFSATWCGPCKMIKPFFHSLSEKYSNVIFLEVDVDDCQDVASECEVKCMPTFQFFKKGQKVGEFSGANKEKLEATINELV

[8] = target: T4, glutaredoxin 1 (Grx1), human, His-tagged, purified (human, UniProt P35754 1-106); assay: BLI
T4 sequence (looked up): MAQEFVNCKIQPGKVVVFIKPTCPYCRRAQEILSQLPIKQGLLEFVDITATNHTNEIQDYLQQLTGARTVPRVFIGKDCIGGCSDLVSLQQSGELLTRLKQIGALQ

[9] = target: T3, thioredoxin 1 (Trx1), human, …; assay: BLI
[10] = target: T4, glutaredoxin 1 (Grx1), human, …; assay: SPR
[11] = target: T4, glutaredoxin 1 (Grx1), human, …; assay: pull-down

ANHTMQV [1GP3]
IC50 (Grx1 [1]): 46 µM

AMYSRGT [2TP1]
# of colony (Trx1 [2]): 2

ETRWPNT [2GTP1]
Cell permeability [3]: poor cell permeability
IC50 (Grx1 [1]): 11 µM

SVGSFSM [2GP1]
# of colony (Grx1 [4]): 1

GRYAIPL [2GP2]
# of colony (Grx1 [4]): 2

SHYNYKV [1GP2]
Inhibition of Grx1 de-glutathionylation (Grx1 [1]; Cys-SSG 100 μM substrate, 0.1 M phosphate pH 7.4, peptide 10–200 μM): did not have any inhibitory activity

N[C@@H](CCC(=O)N[C@@H](CS)C(=O)NCC(=O)O)C(=O)O [reduced glutathione]
Binding affinity with human Grx1 (human Grx1): does not have significant binding affinity

SLKTTMP [2TP3]
# of colony (Trx1 [2]): 1

CCC(C)SSc1ncc[nH]1 (centres unmarked) [PX-12, sec-butyl 2-imidazoylyl disulfide]
Cell viability (MDA-MB-231 cells): significantly decreased viability; also recorded: potent cytotoxicity
Cys residues of Trx1 oxidized or modified (Trx1 [5]): catalytic C32 and redox-sensitive C73
Disruption of Trx1-Ask1 interaction in cells (Trx1-Ask1 interaction): disrupted the Trx1-Ask1 interaction
GRP78 induction (GRP78): induced expression of GRP78
Ask1 phosphorylation (Ask1): activated Ask1 by phosphorylation
JNK phosphorylation (JNK): induced JNK phosphorylation
AMPK phosphorylation (AMPK): phosphorylation of AMPK
p38 phosphorylation (p38): without p38 phosphorylation
p53 stabilization (p53; MCF7 cells (wild-type p53, high Trx1)): induced p53 stabilization
p53 stabilization (p53; MDA-MB-231 cells (mutant p53 R280K)): strong stabilization of mutant p53
Anti-tumor activity in clinical evaluation [6]: low anti-tumor activity

RFADPRL [2TP2]
# of colony (Trx1 [2]): 1

ETRWPNT [non-biotinylated 2GTP1]
binding result [7]: binds

ETRWPNT (not fully specified (N-terminus); also: biotinylated, position not given here) [biotinylated 2GTP1 peptide (biotin-2GTP1)]
Kd [8]: 1.2 µM
Kd [9]: 2.5 µM

ANHTMQV (not fully specified (N-terminus); also: biotin, position not given here) [biotin-1GP3]
Kd [10]: 38 ± 2 µM

SHYNYKV (not fully specified (N-terminus); also: biotin, position not given here) [biotin-1GP2]
binding result [11]: binds

Reference: publication PMC5856478 (Biochemistry, 2018)
